Screens as filed in PubChem.
An excerpt weighted towards active compounds, which were near 2.2% of everything screened.
CHRM1 antagonist – human M1 muscarinic receptor antagonists, primary screen, CHO-K1 cells, Fluo-8 calcium fluorescence, 1536-well; Muscarinic acetylcholine receptor M1 (Homo sapiens), P11229; CHO-K1 hM1, ACh EC80 antagonist; inhibition, % at 3 µM; hit rate 1.3% among 360,000; AID 588852, 2011;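 active = percent inhibition above its own plate's cutoff, namely the mean of that plate's compound wells plus 3 SD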;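 also: peak over basal fluorescence ratio during 140 s after agonist addition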
Target sequence (P11229 whole entry, looked up): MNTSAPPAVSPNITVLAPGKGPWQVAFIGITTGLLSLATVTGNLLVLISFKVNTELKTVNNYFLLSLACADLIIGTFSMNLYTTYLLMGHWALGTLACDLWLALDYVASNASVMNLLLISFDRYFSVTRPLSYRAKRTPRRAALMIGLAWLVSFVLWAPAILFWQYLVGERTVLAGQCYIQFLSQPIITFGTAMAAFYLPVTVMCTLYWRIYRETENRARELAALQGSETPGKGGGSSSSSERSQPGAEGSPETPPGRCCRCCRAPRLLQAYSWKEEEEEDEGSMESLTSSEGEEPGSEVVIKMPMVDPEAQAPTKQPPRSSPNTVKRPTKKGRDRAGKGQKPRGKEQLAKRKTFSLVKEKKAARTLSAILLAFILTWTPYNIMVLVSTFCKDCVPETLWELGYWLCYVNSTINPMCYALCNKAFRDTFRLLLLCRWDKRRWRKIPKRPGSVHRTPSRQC
M5 ag – human M5 muscarinic receptor agonists, primary screen, CHO-K1 cells, Fluo-8 calcium fluorescence; Muscarinic acetylcholine receptor M5 (Homo sapiens), P08912; CHO-K1 hM5 cells; 0% DMSO wells, 100% maximal acetylcholine response; activation, % at 3 µM; hit rate 0.19% among 360,000; AID 624037, 2012;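 active = activation above the run's mean over test compounds plus 3 SD, cut at about 23% in these data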;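 also: signal is peak over basal fluorescence ratio across the kinetic read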
CHRM5 PAM – human M5 muscarinic receptor positive allosteric modulators, primary screen, CHO-K1 cells, Fluo-8 calcium fluorescence; Muscarinic acetylcholine receptor M5 (Homo sapiens), P08912; CHO-K1 hM5, ACh EC20 PAM; 0% = ACh EC20, 100% = ACh EC100; activation, % at 3 µM; hit rate 0.3% among 360,000; AID 624038, 2012;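 active = activation above the run cutoff, the mean activation of all test compounds plus 3 SD, cut at about 18% in these data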
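System: CHO-K1 hM5 cells. Reagent: acetylcholine, EC20 level. Compound dosing: single dose, 3 µM nominal final test concentration. Timing: Post-acetylcholine fluorescence recording 140 s. Detection: Fluo-8 calcium fluorescence. Read-out: % activation, ACh-normalized. Benchmarks: ACh EC20 and EC100 wells. Repeats: singlicate, one well per test compound.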
M1 ag – human M1 muscarinic receptor agonists, primary screen, Fluo-8 calcium fluorescence, CHO-K1 cells, HTS | activation, % at 3 µM | AID 588814, 2011 | hit rate 0.33% among 360,000 | CHO-K1 hM1, agonist mode; 0% DMSO, 100% acetylcholine EC100 | Muscarinic acetylcholine receptor M1 (Homo sapiens), P11229;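 active = activation above the run's mean compound activation plus 3 SD, cut at about 16% in these data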;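 also: peak over basal fluorescence ratio within a 140 s kinetic read after compound addition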
M1 PAM – human M1 muscarinic receptor positive allosteric modulators, primary screen, CHO-K1 cells, Fluo-8 calcium fluorescence, 1536-well; Muscarinic acetylcholine receptor M1 (Homo sapiens), P11229; CHO-K1 hM1, ACh EC20; 0% = ACh EC20, 100% = maximal ACh; activation, % at 3 µM; hit rate 0.088% among 360,000; AID 588819, 2011; in the data active = activation above about 19%, passing the limit was not always enough
CHRM5 antagonist – human M5 muscarinic receptor antagonists, primary screen, CHO cells, Fluo-8 calcium fluorescence. CHO-hM5 cells, ACh EC80. Muscarinic acetylcholine receptor M5 (Homo sapiens), P08912. AID 624040, 2012. inhibition, % at 3 µM. hit rate 0.59% among 360,000;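 active = inhibition above a per-plate cutoff, the mean of that plate's test compounds plus 3 SD, cut at about 27% in these data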
Of the large screens only hits and unclear results are named; the others gave an inactive call.

COc1ccc(NS(=O)(=O)c2cccc(C(=O)N3CCN(C/C=C/c4ccccc4)CC3)c2)cc1	none
CCOc1ccc(NC(C(=O)Nc2cccc(C(C)=O)c2)c2ccccc2)cc1 (configuration not stated)	none
CSCCC(=O)N1CCN(CC(=O)N2CCCC2)CC1	none
COCCCNC(=O)CCc1c(C)nc2c(c(C)nn2-c2ccc(C)cc2)c1C	none
CC1CCN(C(=O)c2ccc(CSc3nc4ccncc4n3Cc3ccc(F)cc3)cc2)CC1	CHRM1 antagonist 38.0
CCOC(=O)N1CCN(CC(=O)N2c3ccccc3Sc3ccccc32)CC1	none
CC(C)(CN1CCc2ccccc2C1)NS(=O)(=O)c1ccc(Cl)cc1	none
CSc1nc(NC(C)=O)nc(C)c1Cl	none
O=c1c(O)c(-c2ccc(O)cc2)oc2cc(O)cc(O)c12	M1 ag 19.0
CS(=O)(=O)NCCn1ccc2ccccc21	none
O=C(CN1CCCC1)Nc1ccccc1Sc1ccccc1	none
CC1CCN(CC(C)OC(=O)c2ccc3c(c2)OCCO3)CC1 (configuration not stated)	CHRM1 antagonist 66.6
Cc1ccc(OCC(=O)N2CCCCC2)c(Br)c1	M1 PAM 27.3
CN1CCN(C(=O)c2ccc(COc3ccc(C(C)(C)C)cc3)o2)CC1	CHRM1 antagonist 39
CCN(CC)C1CCN(Cc2c(C(=O)N3CCCCCCC3)nc3ccc(Cl)cn23)C1 (configuration not stated)	CHRM1 antagonist 32
CN(C)/C=C/c1onc(-c2c(F)cccc2Cl)c1C#N	CHRM5 PAM 28.1
CC1Cc2nc(SCC(=O)NCC3CCCO3)n(C)c(=O)c2S1 (configuration not stated)	none
OC(COc1ccccc1)CN1CCN(C(c2ccccc2)c2ccccc2)CC1 (configuration not stated)	none
O=C(N/N=C/c1ccc([N+](=O)[O-])o1)C1CCCC1	none
C[C@H](CO)N1C[C@H](C)[C@@H](CN(C)CC2CCCCC2)Oc2c(NS(=O)(=O)c3ccc(F)cc3)cccc2C1=O	none
COc1ccc(N2CCN(C(=O)CN3CCN(C(c4ccccc4)c4ccccc4)CC3)CC2)cc1	CHRM1 antagonist 65
COc1cc(CCC(=O)OCC(=O)Nc2sccc2C(N)=O)cc(OC)c1OC	CHRM1 antagonist 37
CCOC(=O)c1c(-c2ccccc2)csc1NC(=O)/C(C#N)=C\c1ccc(O)c(OC)c1	M5 ag 31
OC(C#CCN1CCCCCC1)(c1ccccc1)c1cccnc1 (configuration not stated)	CHRM1 antagonist 99, CHRM5 antagonist 55
CCC(=O)N1CCCC(C(=O)NS(=O)(=O)c2cc(C)c(Cl)cc2C)CC1 (configuration not stated)	none
CC1CCCC(NC(=S)Nc2ccc(SC(F)F)cc2)C1C (configuration not stated)	CHRM5 antagonist 31
Cc1nn(C)cc1CN1CCCC(C(=O)c2ccc(-c3ccccc3)c(F)c2)C1 (configuration not stated)	CHRM1 antagonist 52
O=C(O)c1ccccc1-c1ccc(/C=C/c2cc(C(F)(F)F)[nH]c(=O)n2)o1	M5 ag 44
C[C@@H]1CN([C@@H](C)CO)C(=O)CCCn2nncc2CO[C@H]1CN(C)C(=O)Nc1ccc(F)cc1	none
Cc1cccc(OCC(=O)N2CCN(c3nnc(-c4ccccc4)c4ccccc34)CC2)c1	CHRM1 antagonist 57
